Measured values from PMC3703767 (Virology, 2008).

Key:
[1] = test system: MNV-1; experiment: Mouse norovirus PPMO inhibition assay in RAW264.7 cells; format: cell-based, murine norovirus
Summary of the method: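 RAW264.7 cells (2×10^5/well) were seeded and incubated overnight, then rinsed and exposed 4 h to test compound in plain DMEM (8 replicate wells). They were rinsed again and infected with MNV-1.CW1 for 2 h at 37 °C, then kept 3 days at 37 °C. Wells were formalin-fixed and stained with crystal violet; methanol-eluted stain was read at A570. Variants used fixed compound with 10-fold virus dilutions (20–2×10^5 PFU/well), or 1.25–80 μM compound with 2×10^4 PFU/well. % lysis = ([treated]−[treated+infected])/[treated]×100.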

[2] = test system: Hu/NoV/GI.1/Norwalk virus/1968/US 5′ ORF1 sequence; experiment: Luciferase reporter assay, Norwalk leader; format: biochemical, human norovirus; settings: target with 1 mismatch to Noro 1.1; luciferase signal
Summary of the method: (§1)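 In vitro translation in nuclease-treated rabbit reticulocyte lysate. The target 5′-end leader sits upstream of firefly luciferase; RNA is T7-transcribed from NotI-cut plasmid (1 nM final). Test compound is added at 0.01–83 μM final, and reactions run 75 min at 37 °C, then are chilled on ice. Percent inhibition is calculated from luciferase signal versus no-compound reaction. Each assay was run at least twice, by two investigators in separate labs.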

[3] = test system: Hu/NoV/GI.2/Southampton/1991/UK 5′ ORF1 sequence; experiment: Luciferase reporter assay, Southampton leader; format: biochemical, human norovirus; settings: target with 0 mismatches to Noro 1.1; luciferase signal
Summary of the method: as §1

[4] = test system: Hu/NoV/GI.6/WUG1/2000/JP 5′ ORF1 sequence; experiment: Luciferase reporter assay, WUG1 leader; format: biochemical, human norovirus; settings: target with 1 mismatch to Noro 1.1; luciferase signal
Summary of the method: as §1

[5] = test system: Hu/No.V/GII.4/Lordsdale/1993/UK 5′ ORF1 sequence; experiment: Luciferase reporter assay, Lordsdale leader; format: biochemical, human norovirus
Summary of the method: as §1

[6] = test system: Hu/NoV/GII.12/CN2753/1998/USA 5′ ORF1 sequence; experiment: Luciferase reporter assay, CN2753 leader; format: biochemical, human norovirus; settings: target with 2 mismatches to Noro 1.1; luciferase signal
Summary of the method: as §1

[7] = test system: Hu/NoV/GII.4/CN3050/1998/USA 5′ ORF1 sequence; experiment: Luciferase reporter assay, CN3050 leader; format: biochemical, human norovirus
Summary of the method: as §1

[8] = test system: Laboratory variant 1 5′ ORF1 sequence; experiment: Luciferase reporter assay, Laboratory variant 1 leader; format: biochemical
Summary of the method: as §1

[9] = test system: Laboratory variant 2 5′ ORF1 sequence; experiment: Luciferase reporter assay, Laboratory variant 2 leader; format: biochemical
Summary of the method: as §1

[10] = test system: Laboratory variant 3 5′ ORF1 sequence; experiment: Luciferase reporter assay, Laboratory variant 3 leader; format: biochemical
Summary of the method: as §1

[11] = test system: Bo/NoV/GIII.1/Jena/1998/DEU 5′ ORF1 sequence; experiment: Luciferase reporter assay, Jena bovine norovirus leader; format: biochemical
Summary of the method: as §1

[12] = test system: Norwalk virus replicon in HG23 cells; experiment: PMO inhibition of norovirus protein expression in replicon cell line HG23; format: cell-based; settings: 16 μM, 5-day incubation, immunofluorescence
Summary of the method: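 HG23 cells (Huh-7-derived Norwalk replicon line, DMEM/10% FBS/0.25 mg/ml neomycin) received 16 μM unconjugated morpholino by nucleofection (solution L, program A020). A total of 2×10^6 cells were seeded and incubated 5 days at 37 °C. Cells were then fixed in ice-cold methanol and analysed by immunofluorescence with guinea pig antisera against Norwalk VP1 and RdRP.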

[13] = test system: Norwalk virus replicon in HG23 cells; experiment: Norwalk virus RNA in replicon-bearing HG23 cells; format: cell-based; settings: 16 μM, quantitative real-time RT-PCR, data not shown
Summary of the method: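 HG23 replicon cells were electroporated with 16 μM test compound and incubated 5 days at 37 °C. Replicon RNA in treated and untreated cells was then quantified by single-step real-time RT-PCR with a standard curve in each run. Cycling: 45 °C 30 min, 95 °C 10 min, then 45 cycles of 95 °C 30 s, 50 °C 1 min, 72 °C 30 s.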

[14] = target with 6 mismatches to Noro 1.1, luciferase signal

## CGCAGAAGATGGCGTTGCCATCCTC [PPMO C]
[1]; 20 μM PPMO, 2 × 10^4 PFU/well MNV-1
  effectiveness in inhibiting viral replication: 70%
[1]; PPMO C 80 μM, MNV-1 20 to 2 × 10^5 PFU/well, 8 replicates
  maximal dose of MNV-1 inhibited: up to 2 × 10^5 PFU

## CGTTGCCATCCTCATTTCAC [PPMO B]
[1]; PPMO B 20 μM, MNV-1 20 to 2 × 10^5 PFU/well, 8 replicates
  dose of MNV-1 whose replication is completely inhibited: 2 × 10^3 PFU

## CGACGCCATCATCATTCAC [Noro 1.1]
[2]
  Outcome of in vitro assay: Inhibition (Inhibition defined as > 60% reduction of protein synthesis, as defined by luciferase signal.)
[3]
  Outcome of in vitro assay: Inhibition (Inhibition defined as > 60% reduction of protein synthesis, as defined by luciferase signal.)
[4]
  Outcome of in vitro assay: Inhibition (Inhibition defined as > 60% reduction of protein synthesis, as defined by luciferase signal.)
[5]; GII.4 variant
  inhibition of translation achieved: 100%
[5]; target with 2 mismatches to Noro 1.1, luciferase signal
  Outcome of in vitro assay: Inhibition (Inhibition defined as > 60% reduction of protein synthesis, as defined by luciferase signal.)
[6]
  Outcome of in vitro assay: Inhibition (Inhibition defined as > 60% reduction of protein synthesis, as defined by luciferase signal.)
[7]; GII.4 variant
  inhibition of translation achieved: 100%
[7]; target with 3 mismatches to Noro 1.1, luciferase signal
  Outcome of in vitro assay: Inhibition (Inhibition defined as > 60% reduction of protein synthesis, as defined by luciferase signal.)
[8]; LabVar 1, 4 nucleotide changes
  inhibition of translation: less efficiently
[8]; target with 4 mismatches to Noro 1.1, luciferase signal
  Outcome of in vitro assay: Inhibition (Inhibition defined as > 60% reduction of protein synthesis, as defined by luciferase signal.)
[9]; LabVar 2, 5 nucleotide changes
  inhibition of translation: less efficiently
[9]; target with 5 mismatches to Noro 1.1, luciferase signal
  Outcome of in vitro assay: Inhibition (Inhibition defined as > 60% reduction of protein synthesis, as defined by luciferase signal.)
[10]; LabVar3, 6 nucleotide differences, data not shown
  inhibition of translation: completely failed to inhibit translation
[10]; [14]
  Outcome of in vitro assay: No inhibition
[11]; range of concentrations tested, 0.01 to 83 μM
  maximal inhibition achieved: ≤ 57%
[11]; [14]
  Outcome of in vitro assay: No inhibition
[12]
  Norwalk virus protein translation in HG23 cells: effectively inhibited norovirus protein translation
[13]
  Norwalk virus RNA level: did not see a significant reduction in RNA
